Reference: ChEMBL document CHEMBL4017511, “Discovery of Fragment-Derived Small Molecules for in Vivo Inhibition of Ketohexokinase (KHK)” (J Med Chem, 2017)
The source made the active and inactive calls. The rule behind the calls is not given here.

Assays:
[1] = biological target: T1, Ketohexokinase (Homo sapiens, UniProt P50053); assay: Binding affinity to full length recombinant human biotin-labeled KHK by SPR assay
T1 sequence (P50053 whole entry): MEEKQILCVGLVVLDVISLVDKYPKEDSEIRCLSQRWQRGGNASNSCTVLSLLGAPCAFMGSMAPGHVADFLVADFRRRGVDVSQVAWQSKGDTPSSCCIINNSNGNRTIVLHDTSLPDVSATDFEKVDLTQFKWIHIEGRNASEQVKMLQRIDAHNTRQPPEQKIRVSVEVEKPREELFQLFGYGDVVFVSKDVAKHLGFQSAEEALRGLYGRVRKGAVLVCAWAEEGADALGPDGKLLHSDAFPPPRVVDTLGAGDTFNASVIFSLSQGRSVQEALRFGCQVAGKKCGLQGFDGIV
Outline: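 Full-length biotinylated KHK captured on a streptavidin sensor (7000-8000 RU). Run buffer was 50 mM HEPES pH 7.4, 150 mM NaCl, 0.01% P20, 500 µM TCEP, 3% DMSO at 25 °C. Eleven 2-fold concentrations from 300 µM top, stop-flow with 60 s association and ≥120 s dissociation. Data double-referenced and DMSO-corrected; KD by steady-state affinity fit, n=1.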

[2] = biological target: T1, Ketohexokinase; assay: Inhibition of recombinant human N-terminal His-tagged KHK expressed in Escherichia coli BL21(DE3) using fructose as substrate incubated for 30 mins followed by ATP addition measured for 30 mins by pyruvate kinase-lactate dehydrogenase coupled enzyme assay
Outline: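 Thrombin-cleaved (His-tag removed) human or rat KHK at 10 nM, preincubated 30 min at room temperature with compound (11-point series, 2.5% DMSO). Started with 0.2 mM ATP; NADH A340 read kinetically for 30 min. IC50 from nonlinear fit of percent inhibition; mean of replicates.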

[3] = biological target: T2, Ketohexokinase (Homo sapiens) (UniProt P50053); assay: Inhibition of recombinant full length human His-tagged KHK expressed in Escherichia coli BL21(DE3) using at 240 uM by 1D NMR-STD spectroscopic method
T2 sequence (whole entry): T1 sequence (P50053 whole entry)
Outline: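 Full-length His-tagged human KHK (tag retained) at 5 μM in 50 mM Tris-d, 100 mM NaCl, 2 mM TCEP-d, 5% glycerol-d, pH 7.5, 298 K. AMP-PMP at 240 μM served as positive control. Saturation-transfer difference NMR used 512 scans and 3 s Gaussian on/off-resonance saturation. Binding was called from positive difference signals, with ligands assigned against each fragment's 1D 1H reference spectrum.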

[4] = Apparent clearance in human liver microsomes; format: ADME, microsome; settings: read-out: CLH(app)
[5] = Octanol/water partition coefficient, log D of the compound at pH 7.4 by shake-flask method; format: physicochemical
Outline: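 LogD measured by shake-flask octanol:water partition at pH 7.4.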

Compound	Kd [1]	IC50 ([2]; read-out: IC50)	IC50 ([2]; read-out: pIC50 (converted))	inhibition [3]	microsomal CLint [4]	logD [5]
Cc1c[nH]c2ncnc(N3CCC[C@@H](CO)C3)c12	20 µM	118 µM	120 µM	Active		
Oc1nc2ccccc2nc1C(F)(F)F	44 µM	100 µM		Active		

Continued by falling IC50 ([2]; read-out: IC50), values first:

Kd [1]	IC50 ([2]; read-out: IC50)	IC50 ([2]; read-out: pIC50 (converted))	inhibition [3]	microsomal CLint [4]	logD [5]	Compound
	24.2 µM			< 8 µL/min/mg	2.1	C[C@@]1(O)CCN(c2c(C#N)c(C(F)(F)F)nc3cc[nH]c23)C1
	16.8 µM					N#Cc1c(C(F)(F)F)cc(N2CCN(CCO)CC2)nc1N1CCCC(CO)C1 (centres undefined)
	1.48 µM			103 µL/min/mg	2.8	CCc1cc2nc(C(F)(F)F)c(C#N)c(N3CCC(C)(O)C3)c2[nH]1 (racemic)
